These results are taken from ChEMBL document CHEMBL1157097, “Humulane and germacrane sesquiterpenes from Ferula lycia” (J Nat Prod, 2010).

Assay [1] in a line: Cytotoxicity against human bone marrow cells by MTT assay. The class given is cell-based. The following applies: Bone marrow cell. An outline of the steps: (§1)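 Cells grown in RPMI 1640 with 1% glutamine, 1% penicillin/streptomycin and 10% fetal calf serum, then exposed to the sesquiterpenes. Viability was read by MTT. Bone marrow came from three healthy volunteers who gave informed consent. Camptothecin was the positive control for Raji.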

In the next assay the test system is Raji. In words: Cytotoxicity against human Raji cells by MTT assay. The class given is functional, cell-based. Summed up: as §1
Assay [2] in a line: Cytotoxicity against mouse dasatinib-resistant DA1-3b cells carrying pCDNA3-p210BCR/ABL plasmid by MTT assay. It counts as functional, cell-based. Summed up: as §1
The next assay relates to K562. In words: Cytotoxicity against human imitinib-resistant K562 cells by MTT assay. The class given is functional, cell-based. Summed up: as §1
The mark [3] stands for this setting: Mus musculus, DA1-3b, read-out: IC50.
The mark [4] stands for this setting: Homo sapiens, K562, read-out: IC50.

A value given as a limit tells only on which side of the number the result lay.

On to `CC(=O)O[C@H]1/C=C(/C)[C@H](OC(=O)c2ccc(O)cc2)C/C=C(\C)CCCC1(C)C` [JUNIFERININ], for which the IC50 in assay [1] came to 30.7 µM; with Raji it was 13 µM; in assay [2] (setting [3]) it was 18.6 µM; with K562 (setting [4]), 33 µM.
`C/C=C(/C)C(=O)O[C@@H]1C/C=C(\C)CCCC(C)(C)[C@@H](OC(C)=O)/C=C\1C` [LYCIFERIN B]: the IC50 in assay [2] (setting [3]) is 45 µM; in the assay on K562 (setting [4]) it was above 50 µM.
`COc1cc(C(=O)O[C@H]2/C=C(\C)CC/C=C(\C)CC[C@H]2C(C)C)ccc1O`: the IC50 result (in assay [2] (da1-3b); in the assay on K562 (k562)) was “Not Active” throughout.
On to `C=C1/C=C/C(C)(C)[C@H](OC(=O)c2ccc(O)c(OC)c2)CC/C(C)=C/CC1` [VANILLOYL FERVANOL], for which the IC50 entry (in assay [2] (da1-3b); in the assay with K562 (k562)) was “Not Active” each time.
As for `C/C1=C/[C@H](O)C(C)(C)CCC/C(C)=C/C[C@H]1OC(=O)c1ccc(O)cc1` [JUNIFERDIN], the IC50 in assay [2] (setting [3]) is 23.7 µM; with K562 (setting [4]), above 50 µM.
In the same order, the values of `COc1cc(C(=O)O[C@@H]2C/C=C(\C)CCCC(C)(C)[C@@H](OC(C)=O)/C=C\2C)ccc1O` [LYCIFERIN E] are 20.1 µM and 41.5 µM.
For the compound `CC[C@@]1(O)C(=O)OCc2c1cc1n(c2=O)Cc2cc3ccccc3nc2-1` [CAMPTOTHECIN], the results for the IC50 (in the assay with Raji; in assay [2] (setting [3]); in the assay on K562 (setting [4])) were 1 µM, 0.03 µM and 0.002 µM, respectively.
Regarding `CC(=O)O[C@H]1/C=C(/C)[C@H](OC(=O)c2ccccc2)C/C=C(\C)CCCC1(C)C` [LYCIFERIN D], the IC50 is 45 µM in assay [2] (setting [3]) and above 50 µM in the assay on K562 (setting [4]).
In the case of `COc1cc(C(=O)O[C@@H]2C/C=C(\C)CCCC(C)(C)[C@@H](O)/C=C\2C)ccc1O` [JUNIFERIN], the IC50 was 29 µM in assay [2] (setting [3]) and above 50 µM with K562 (setting [4]).
In the case of `C/C1=C\[C@H](OC(=O)c2ccc(O)cc2)[C@H](C(C)C)CC/C(C)=C/CC1`, the IC50 was above 50 µM in assay [1], 20.9 µM with Raji, 24.7 µM in assay [2] (setting [3]) and 25.3 µM in the assay with K562 (setting [4]).
Take `C/C1=C/[C@H](O)C(C)(C)CCC/C(C)=C/C[C@H]1OC(=O)c1ccccc1` [LYCIFERIN C]: the IC50 result (in assay [2] (da1-3b); in the assay with K562 (k562)) was “Not Active” each time.
For `C/C=C(/C)C(=O)O[C@@H]1C/C=C(\C)CCCC(C)(C)[C@@H](O)/C=C\1C` [LYCIFERIN A], the IC50 entry (in assay [2] (da1-3b); in the assay with K562 (k562)) was “Not Active” throughout.
